Screening results (PubChem)
An excerpt weighted towards active compounds, which were near 2.3% of everything screened.
MEKK2 WT-MEK5 – raises or lowers MEK5 binding to wildtype human MEKK2 PB1 domain; bead flow cytometry, Alexa488-MEK5 binding to MEKK2 WT; actives lie on both sides; binding response (% of control), % at 10 µM; AID 1531; 1.1% of 290,000 active; in the data active = binding response below about 67% or above about 130%
Arrestin-AP2 inh – inhibitors of human beta-arrestin and AP2 interaction | 0.31% of 340,000 active | inhibition, % at 10 µM | FITC-arrestin peptide / GST-AP2 beads, flow cytometry; AP2 beta2 appendage carries R879A mutation;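 active = inhibition above a set limit, near 3 SD of compounds lacking own fluorescence, cut at about 54% in these data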;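 note: plate controls were DMSO wells for no effect and 5 µM unlabelled arrestin peptide for full effect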
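system = GST-tagged AP2 beta2-adaptin appendage (R879A) on 4 µm glutathione beads | reagent = FITC-labelled arrestin peptide probe, 50 nM final | schedule = compound with beads 12 min RT, then probe 1 h RT | signal = HyperCyt-sampled flow cytometry, FL1 channel, ex 488/em 535 nm | read-out = percent response from loss of bead-bound FITC fluorescence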
MEKK2 mut-MEK5 – signal of MEK5 binding to mutant human MEKK2 PB1 domain. percent response, % at 10 µM. bead flow cytometry, Alexa488-MEK5 binding to MEKK2 mutant. AID 1530. 0.35% of 290,000 active; in the data active = percent response above about 24%, passing the limit was not always enough
MEKK3 PB1 HTS – modulators (inhibitors or enhancers) of MEK5 binding to human MEKK3 PB1 domain; bead-based flow cytometry, Alexa488-MEK5 binding to MEKK3; actives lie on both sides; 0 = blocked by unlabeled MEK5, 100 = vehicle; 1.4% of 290,000 active; AID 1529; Q99759; binding response (% of control), % at 10 µM;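 active = binding response more than 3 SD above or below the average of its plate-row segment, actives on both sides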;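 note: Alexa488 bead fluorescence after subtracting the streptavidin-only scavenger bead signal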
Target sequence (Q99759 whole entry, looked up, the tested form may be a part): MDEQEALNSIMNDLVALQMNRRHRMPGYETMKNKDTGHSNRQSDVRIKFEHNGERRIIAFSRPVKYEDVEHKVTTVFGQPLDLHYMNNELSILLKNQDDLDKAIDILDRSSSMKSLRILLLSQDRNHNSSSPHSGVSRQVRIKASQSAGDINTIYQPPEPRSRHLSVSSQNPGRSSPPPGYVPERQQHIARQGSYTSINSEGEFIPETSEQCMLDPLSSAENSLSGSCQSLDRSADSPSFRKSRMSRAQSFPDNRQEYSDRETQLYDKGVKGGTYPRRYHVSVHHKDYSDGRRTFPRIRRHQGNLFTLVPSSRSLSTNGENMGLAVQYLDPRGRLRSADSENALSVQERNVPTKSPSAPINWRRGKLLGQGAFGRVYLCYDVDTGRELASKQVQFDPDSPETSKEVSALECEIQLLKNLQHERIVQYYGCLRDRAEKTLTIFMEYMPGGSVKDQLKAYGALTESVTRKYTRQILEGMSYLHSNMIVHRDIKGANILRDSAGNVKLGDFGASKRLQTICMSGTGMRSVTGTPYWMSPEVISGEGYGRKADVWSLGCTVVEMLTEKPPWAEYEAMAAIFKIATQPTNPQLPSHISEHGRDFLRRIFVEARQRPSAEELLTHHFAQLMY
Active calls of the source: *; · = no result shown; [ ] = remark or other dose.

SMILES	MEKK2 WT-MEK5	Arrestin-AP2 inh	MEKK2 mut-MEK5	MEKK3 PB1 HTS
CCN(CC)c1nc2ccccc2n2cnnc12	99	1	0	98
Nc1c(C(=O)NCC2CCCO2)sc2nc3c(c(-c4ccco4)c12)CC/C3=C\c1ccco1 (stereo not given)	60	56*	-2	100
O=C(C1CCCN(Cc2cccs2)C1)N1CCCCCC1 (stereo not given)	115	6	13	111
CC(C)c1ccc(-c2nc3ccccc3s2)cc1	-3.0*	-8	4	104
O=c1cc(-c2ccccc2)oc2ccc(Cl)cc12	·	42	·	·
CC1(C)CC(=O)C2=C(C1)N(Cc1ccco1)C(=O)C2(NC(=O)c1cccnc1)C(F)(F)F (stereo not given)	66	-11	-15	56*[inhibitor]
O=C(NCc1ccc(Cl)cc1)C1CCCN1C(=O)Nc1ccc(F)cc1 (stereo not given)	101	1	0	99
COc1cccc2cc(C(=O)C3=C(O)C(=O)N(c4cc(C)on4)C3c3cccs3)oc12 (stereo not given)	-11*	23	2	100
Cc1ccc2nc(N(CCCN(C)C)C(=O)c3ccc(S(=O)(=O)N4CCc5ccccc5C4)cc3)sc2c1	223*	12	55*	113
CCN(CC)CCN(C(=O)c1ccc(S(=O)(=O)N(CC)c2ccccc2)cc1)c1nc2c(OC)ccc(OC)c2s1	157*	-9	28*	106
CCN=C(NCC)SC1CC(=O)N(c2ccc(F)cc2)C1=O (stereo not given)	108	4	6	112
COc1ccc([N+](=O)[O-])cc1N(CC(=O)NC1CCCCC1)S(C)(=O)=O	108	-7	3	102
c1ccc2c(-c3[nH]ncc3CNCCCn3ncc4ccccc43)cccc2c1	127	23	2	108
C/C(=N/Nc1ncc(Br)cn1)c1ccc(Br)cc1	-2.0*	-7	-3	103
CCS(=O)(=O)CCn1c([N+](=O)[O-])cnc1C	-9.0*	4	-3	84
COc1ccccc1C1CC(c2ccco2)=NN1S(C)(=O)=O (stereo not given)	29*	11	17	97
CC(C)n1cc(CN2CCCC(C(=O)Nc3cccc(-c4cc5ccccc5[nH]4)c3)C2)cn1 (stereo not given)	180*	-1	22	104
Cc1ccsc1-c1nc(CN2CCCC2c2ccc(F)cc2)c(C)o1 (stereo not given)	105	0	-3	103
COc1cc(O)c(CCC(=O)c2ccc(OC)c(OC)c2)c(OC)c1	100	-2	-1	104
Cn1nc(C(=O)NCCOc2ccccc2)c2ccccc2c1=O	102	37	4	103
Cc1c(-n2c(SCC(=O)O)nnc2-c2ccccc2Br)c(=O)n(-c2ccccc2)n1C	110	-4	16	106
Cc1cccc2sc(N(CCCN(C)C)C(=O)c3ccc(S(=O)(=O)N4CCc5ccccc5C4)cc3)nc12	216*	-15	51*	108
CNC(=S)N/N=C1\C(=O)c2cccc3cccc1c23	99	9	-3	95
COc1ccc(CC(=O)Nc2ccc(N3CCCC3)c(C)c2)cc1	33*[inhibitor]	25	-4	98
CN(Cc1ccccc1)S(=O)(=O)CCNC(=O)c1ccc2c(c1)OCO2	·	9	·	·
SMILES	MEKK2 WT-MEK5	Arrestin-AP2 inh	MEKK2 mut-MEK5	MEKK3 PB1 HTS
COCCCNCC(O)COc1ccccc1F (stereo not given)	10*	-6	37	99
CCCc1nn(C)c(C(=O)Nc2ccc(CC)cc2)c1Cl	106	0	2	106
Cc1ccc2cc(CN(CC3CCCO3)C(=S)NCc3ccco3)c(=O)[nH]c2c1C (stereo not given)	95	2	-1	97
COc1ccc(/C=C(/NC(=O)c2ccccc2)C(=O)NCc2ccncc2)cc1	89	26	-2	97
CNCCCC1c2ccccc2C=Cc2ccccc21	107	5	10	113
CCc1ccc2nc3sc(C(=O)N4CCc5ccccc54)c(N)c3cc2c1	87	·	59*	103
O=C(CN1C(=O)c2cccc3cccc1c23)N1CCN(c2ccc(F)cc2)CC1	107	3	2	106
CCCCN1CC(COCc2ccccc2)Oc2cccc(Oc3ccc(OC)cc3)c2S1(=O)=O (stereo not given)	·	23	·	·
CCC(=O)Nc1ccc(C(=O)N/N=C/c2c(C)[nH]c3ccccc23)cc1	35*	5	45	92
CN(C)c1ccc(S(=O)(=O)N2CCCCC2)cc1NC(=O)COc1ccccc1F	99	4	0	99
Cc1nc(N2CCCCC2)c(C#N)c(C)c1[N+](=O)[O-]	170*	6	-48	89
Cc1ccc2sc(N(CCCN(C)C)C(=O)CCS(=O)(=O)c3ccccc3)nc2c1C	151*	20	16	107
O=C(Nc1ccnn1C1CCN(C/C=C/c2ccccc2)CC1)c1ccccc1	119	14	10	104
OC(COCC(F)(F)C(F)(F)C(F)(F)C(F)F)Cn1c2ccc(Cl)cc2c2cc(Cl)ccc21 (stereo not given)	135	2	53*	100
NS(=O)(=O)c1ccc(CCNC(=O)c2ccc3ccccc3n2)cc1	-3.0*	-2	5	99
CCCCc1nnc(NC(=O)CSc2nc(O)c(Cc3ccccc3)c(=O)[nH]2)s1	107	13	1	108
NC(=O)c1nsc(C(=O)N(c2cccc(F)c2)C(C(=O)NC2CCCC2)c2ccco2)c1N (stereo not given)	0.0*[inhibitor]	17	-37	1.0*[inhibitor]
C(=N\NC1=Nc2cccc3cccc1c23)/c1ccccn1	8.0*	1	1	95
CNC(=O)C(=O)NCC1OCCN1S(=O)(=O)c1ccc2c(c1)OCCO2 (stereo not given)	·	-3	·	·
Cc1ccc(C2CC(=O)C(C=NCCN3CCN(C(=S)Nc4ccccc4)CC3)=C(O)C2)cc1 (stereo not given)	110	28	7	107
Cc1oc(-c2cccc(Cl)c2)nc1CN1CCC(C(=O)NCCCN2CC(C)CC(C)C2)CC1 (stereo not given)	139*	-17	18	101
Cc1ccccc1NC(=O)NC(N)=O	-4.0*	12	2	99
COc1ccc(N2C(=NC(=O)C(C)Oc3ccccc3)SC3CS(=O)(=O)CC32)cc1 (stereo not given)	97	8	0	97
O=C(O)/C=C/C(=O)Nc1ccc(OC(F)(F)F)cc1	-3.0*	2	2	105
CN(C)CCCN(C(=O)c1ccc(S(=O)(=O)N2CCc3ccccc32)cc1)c1nc2ccc(Cl)cc2s1	181*	0	33*	107
C=CCN1C=C2C(=O)C(C)(OC(=O)CCC(=O)OC)C(=O)C(Br)=C2C=C1c1ccc(OC)cc1 (stereo not given)	-3.0*	22	-1	80
CC1CC(C)CN(CCCNC(=O)C2CCN(c3nnc(-n4cccc4)s3)CC2)C1 (stereo not given)	155*	14	20	100
O=C(/C=C/c1cccc(O)c1)c1ccc(N2CCOCC2)cc1	-4.0*	31	-15	85
O=C(O)c1ccccc1N/C=C\[N+](=O)[O-]	102	9	0	101
